# Assay results from ChEMBL document CHEMBL2034936, “Discovery and extensive in vitro evaluations of NK-HDAC-1: a chiral histone deacetylase inhibitor as a promising lead” (J Med Chem, 2012).
# Activity calls are given as the source filed them. The rule behind the calls is not given here.
# Key:
# A549 = assay: cells; type: functional; conditions: Homo sapiens, A549, 72 h
# OVCAR-3 = assay: cells; type: functional; conditions: Homo sapiens, OVCAR-3, 72 h
# K562 = assay: cells; type: functional; conditions: Homo sapiens, K562, 72 h
# PC-3 = assay: cells; type: functional; conditions: Homo sapiens, PC-3, 72 h
# Histone deacetylase = assay: Inhibition of HDAC in human HeLa cell nuclear extracts using Ac-Arg-Gly-Lys(Ac)-AMC substrate by fluorimetry; type: protein assay
# SW-620 = assay: cells; type: functional; conditions: Homo sapiens, SW-620, 72 h
# HepG2 = assay: cells; type: functional; conditions: Homo sapiens, HepG2, 72 h
# COLO 205 = assay: cells; type: functional; conditions: Homo sapiens, COLO 205, 72 h
# MDA-MB-231 = assay: cells; type: functional; conditions: Homo sapiens, MDA-MB-231, 72 h
# [1] = molecular target: Histone deacetylase (Homo sapiens) (UniProt Q13547+O15379+Q9UBN7+Q92769+Q9UQL6+Q8WUI4+Q9BY41+Q96DB2+P56524+Q9UKV0+Q969S8); assay: Inhibition of HDAC in human MDA-MB-231 cells assessed as stimulation of histone H3 acetylation at 5 uM incubated for 24 hrs by Western blot; type: cell-based
# Procedure, shortened: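 MDA-MB-231 cells in 35-mm dishes, dosed 24 h at graded concentrations, then trypsinized and PBS-washed. Lysed in RIPA (50 mM Tris-HCl pH 7.5, protease and phosphatase inhibitors) for 30 min at 4 °C, then cleared at 12,000g. Lysate, 60 μg protein by BCA, run on SDS-PAGE and PVDF. Blotted with anti-acetyl-histone H3 and HRP anti-rabbit, read by ECL.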
Compound,GI50 (A549),GI50 (OVCAR-3),GI50 (K562),GI50 (PC-3),IC50 (Histone deacetylase),GI50 (SW-620),GI50 (HepG2),GI50 (COLO 205),GI50 (MDA-MB-231),histone H3 acetylation activity (active/not active) [1]
CC(c1nc2ccccc2o1)n1cc(/C=C/C(=O)NO)nn1 (racemic),2.4 µM,–,–,–,0.086 µM,–,2.9 µM,–,1.2 µM,–
O=C(/C=C/c1cn(Cc2nc3ccccc3s2)nn1)NO,2.1 µM,3.6 µM,2.6 µM,2.9 µM,0.041 µM,1.5 µM,8.8 µM,1.5 µM,–,inactive
O=C(/C=C/c1cn(C(Cc2ccccc2)c2nc3ccccc3o2)nn1)NO (racemic),4.4 µM,–,–,–,0.219 µM,–,5.9 µM,–,5.5 µM,–
O=C(/C=C/c1cn(Cc2nc3ccccc3[nH]2)nn1)NO,> 20 µM,–,–,–,0.178 µM,–,> 20 µM,–,–,–

# The next compounds have a lower GI50 (A549) than those just listed; values first:
GI50 (A549),GI50 (OVCAR-3),GI50 (K562),GI50 (PC-3),IC50 (Histone deacetylase),GI50 (SW-620),GI50 (HepG2),GI50 (COLO 205),GI50 (MDA-MB-231),histone H3 acetylation activity (active/not active) [1],Compound
1.9 µM,1.1 µM,0.55 µM,1.3 µM,0.104 µM,0.48 µM,3.2 µM,1.1 µM,–,–,O=C(/C=C/c1cn(C/C=C/c2ccccc2)nn1)NO
0.4 µM,–,–,–,0.023 µM,–,1 µM,–,0.17 µM,Active,CC(C)C(c1nc2ccccc2o1)n1cc(/C=C/C(=O)NO)nn1 (racemic)
0.66 µM,–,–,–,0.019 µM,–,2.2 µM,–,0.28 µM,–,CC(C)CC(c1nc2ccccc2o1)n1cc(/C=C/C(=O)NO)nn1 (racemic)
